From ChEMBL document CHEMBL3046628, “Synthesis and herbicidal activity of 2-cyano-3-substituted-pyridinemethylaminoacrylates” (J Agric Food Chem, 2003)

How the values were obtained:
Zea mays = experiment: Phytotoxicity against Zea mays (maize) at 750 g/ha; type: organism-based; details: in vivo
Brassica napus [1] = experiment: Post-emergence herbicidal activity against Brassica napus (oilseed rape) at 75 g/ha applied through spraying after first true leaf expanded; type: functional
In short: (§1)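 Seeds sown in 6 cm diameter plastic boxes containing artificial mixed soil. Amaranthus retroflexus seed was reproduced outdoors and stored at room temperature. Alfalfa and rape seed came from a crop institute.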

Brassica napus [2] = experiment: Post-emergence herbicidal activity against Brassica napus (oilseed rape) at 300 g/ha applied through spraying after first true leaf expanded; type: functional; in short: as §1
Brassica napus [3] = experiment: Post-emergence herbicidal activity against Brassica napus (oilseed rape) at 1500 g/ha applied through spraying after first true leaf expanded; type: functional; in short: as §1
Amaranthus retroflexus [4] = experiment: Post-emergence herbicidal activity against Amaranthus retroflexus at 75 g/ha applied through spraying after first true leaf expanded; type: functional; in short: as §1
Amaranthus retroflexus [5] = experiment: Post-emergence herbicidal activity against Amaranthus retroflexus at 300 g/ha applied through spraying after first true leaf expanded; type: functional; in short: as §1
Amaranthus retroflexus [6] = experiment: Post-emergence herbicidal activity against Amaranthus retroflexus at 1500 g/ha applied through spraying after first true leaf expanded; type: functional; in short: as §1
Medicago sativa [7] = experiment: Post-emergence herbicidal activity against Medicago sativa (alfalfa) at 75 g/ha applied through spraying after first true leaf expanded; type: functional; in short: as §1
Medicago sativa [8] = experiment: Post-emergence herbicidal activity against Medicago sativa (alfalfa) at 300 g/ha applied through spraying after first true leaf expanded; type: functional; in short: as §1
Medicago sativa [9] = experiment: Post-emergence herbicidal activity against Medicago sativa (alfalfa) at 1500 g/ha applied through spraying after first true leaf expanded; type: functional; in short: as §1
Brassica napus [10] = experiment: Post-emergence herbicidal activity against Brassica napus (oilseed rape) at 1.5 kg/ha applied through spraying after first true leaf expanded; type: functional; in short: as §1
Amaranthus retroflexus [11] = experiment: Post-emergence herbicidal activity against Amaranthus retroflexus at 1.5 kg/ha applied through spraying after first true leaf expanded; type: functional; in short: as §1
Medicago sativa [12] = experiment: Post-emergence herbicidal activity against Medicago sativa (alfalfa) at 1.5 kg/ha applied through spraying after first true leaf expanded; type: functional; in short: as §1
Medicago sativa [13] = experiment: Herbicidal activity against Medicago sativa (alfalfa); type: functional
Medicago sativa [14] = experiment: Herbicidal activity against Medicago sativa (alfalfa) at 37.50 g/ha; type: functional
Medicago sativa [15] = experiment: Herbicidal activity against Medicago sativa (alfalfa) at 18.75 g/ha; type: functional
Medicago sativa [16] = experiment: Herbicidal activity against Medicago sativa (alfalfa) at 75 g/ha; type: functional
Medicago sativa [17] = experiment: Herbicidal activity against Medicago sativa (alfalfa) at 150 g/ha; type: functional
Brassica napus [18] = experiment: Pre-emergence herbicidal activity against Brassica napus (oilseed rape) at 1.5 kg/ha applied through spraying immediately after seed plantings; type: functional; in short: as §1
Amaranthus retroflexus [19] = experiment: Pre-emergence herbicidal activity against Amaranthus retroflexus at 1.5 kg/ha applied through spraying immediately after seed plantings; type: functional; in short: as §1
Medicago sativa [20] = experiment: Pre-emergence herbicidal activity against Medicago sativa (alfalfa) at 1.5 kg/ha applied through spraying immediately after seed plantings; type: functional; in short: as §1

SMILES | Activity (Zea mays) | Activity (Brassica napus [10]) [%] | Activity (Amaranthus retroflexus [11]) [%] | Activity (Medicago sativa [12]) [%] | Activity (Brassica napus [18]) [%] | Activity (Amaranthus retroflexus [19]) [%] | Activity (Medicago sativa [20]) [%] | also measured
CCOCCOC(=O)/C(C#N)=C(/NCc1ccc(Cl)nc1)SC | Non-toxic | 80.6 | 100 | 75 | – | – | – | Activity (Brassica napus [1]): 36.8%; Activity (Brassica napus [2]): 100%; Activity (Brassica napus [3]): 100%; Activity (Amaranthus retroflexus [4]): 52.3%; Activity (Amaranthus retroflexus [5]): 96.2%; Activity (Amaranthus retroflexus [6]): 100%; Activity (Medicago sativa [7]): 36.3%; Activity (Medicago sativa [8]): 57.5%; Activity (Medicago sativa [9]): 76.2%; ED50 (Medicago sativa [13]): 4.35 g/ha; ED90 (Medicago sativa [13]): 39.3 g/ha; Activity (Medicago sativa [14]): 88.9%; Activity (Medicago sativa [15]): 80.6%; Activity (Medicago sativa [16]): 95.3%; Activity (Medicago sativa [17]): 98.1%
CCOCCOC(=O)/C(C#N)=C(/NCc1ccc(Cl)cc1)SC | – | – | – | – | – | – | – | ED50 (Medicago sativa [13]): 8.85 g/ha; ED90 (Medicago sativa [13]): 193.95 g/ha; Activity (Medicago sativa [14]): 76.9%; Activity (Medicago sativa [15]): 59.3%; Activity (Medicago sativa [16]): 80.6%; Activity (Medicago sativa [17]): 87%
CCOCCOC(=O)/C(C#N)=C(/NCc1ccc(Cl)cc1)C(C)C | – | 96.5 | 93.9 | 28.1 | 0 | 52.2 | 0 | –
CCCOc1ccc(CN/C(C)=C(/C#N)C(=O)OCCOCC)cn1 | Non-toxic | 17 | 31 | 34.2 | 0 | 23.4 | 17.8 | –
CCOCCOC(=O)/C(C#N)=C(/C)NCc1ccc(OC)nc1 | Non-toxic | 69 | 100 | 64 | 92.5 | 100 | 57.1 | –
CCOCCOC(=O)/C(C#N)=C\NCc1ccc(Cl)nc1 | Non-toxic | 7.3 | 18.3 | 15.8 | 21.8 | 12.2 | 14.8 | –
CCOCCOC(=O)/C(C#N)=C(/C)NCc1ccc(Cl)nc1 | Non-toxic | 100 | 100 | 100 | 100 | 93 | 66.4 | Activity (Brassica napus [1]): 14.6%; Activity (Brassica napus [3]): 100%; Activity (Amaranthus retroflexus [4]): 18.3%; Activity (Amaranthus retroflexus [6]): 100%; Activity (Medicago sativa [7]): 0%; Activity (Medicago sativa [9]): 100%
CCOCCOC(=O)/C(C#N)=C(/CC)NCc1ccc(Cl)nc1 | Non-toxic | 100 | 100 | 83.7 | 75 | 71.4 | 71.4 | Activity (Brassica napus [1]): 94.1%; Activity (Brassica napus [2]): 98.4%; Activity (Brassica napus [3]): 100%; Activity (Amaranthus retroflexus [4]): 88.4%; Activity (Amaranthus retroflexus [5]): 100%; Activity (Amaranthus retroflexus [6]): 100%; Activity (Medicago sativa [7]): 45.3%; Activity (Medicago sativa [8]): 62.8%; Activity (Medicago sativa [9]): 83.7%
CCOCCOC(=O)/C(C#N)=C(\NCc1ccc(Cl)nc1)C(C)C | Non-toxic | 100 | 93.9 | 65.9 | 95.5 | 97.8 | 23 | Activity (Brassica napus [1]): 89.4%; Activity (Brassica napus [2]): 100%; Activity (Brassica napus [3]): 100%; Activity (Amaranthus retroflexus [4]): 72.1%; Activity (Amaranthus retroflexus [5]): 93%; Activity (Amaranthus retroflexus [6]): 100%; Activity (Medicago sativa [7]): 14%; Activity (Medicago sativa [8]): 45.3%; Activity (Medicago sativa [9]): 75.6%
CCCCOc1ccc(CN/C(=C(/C#N)C(=O)OCCOCC)C(C)C)cn1 | Non-toxic | 100 | 100 | 41 | 6.3 | 10.1 | 0 | –
CCCOc1ccc(CN/C(=C(/C#N)C(=O)OCCOCC)C(C)C)cn1 | Non-toxic | 100 | 100 | 75.9 | 30.7 | 30.4 | 14.8 | –
CCOCCOC(=O)/C(C#N)=C(\NCc1ccc(OCC)nc1)C(C)C | Non-toxic | 100 | 100 | 45.8 | 54.8 | 50.7 | 10.1 | –
CCOCCOC(=O)/C(C#N)=C(\NCc1ccc(OC)nc1)C(C)C | Non-toxic | 100 | 100 | 53 | 100 | 71 | 32.9 | –
CCOc1ccc(CN/C(SC)=C(\C#N)C(=O)OCCOC)cn1 | Non-toxic | 84.5 | 70 | 55.3 | 5.1 | 31.3 | 0 | –
COCCOC(=O)/C(C#N)=C(/NCc1ccc(OC)nc1)SC | Non-toxic | 90.1 | 90 | 72.3 | 48.8 | 50 | 10 | –
COCCOC(=O)/C(C#N)=C(/NCc1cccnc1)SC | Non-toxic | 6.4 | 0 | 15.9 | 9.1 | 0 | 0 | –
CCCOc1ccc(CN/C(SC)=C(\C#N)C(=O)OCCOCC)cn1 | Non-toxic | 96.8 | 93.8 | 0 | 16.3 | 0 | 0 | –
CCOCCOC(=O)/C(C#N)=C(/NCc1ccc(OCC)nc1)SC | Non-toxic | 100 | 100 | 91.5 | 22 | 37.5 | 0 | –
CCOCCOC(=O)/C(C#N)=C(/NCc1ccc(OC)nc1)SC | Non-toxic | 100 | 100 | 80.9 | 68.3 | 56.3 | 36.4 | –
COC(=O)COC(=O)/C(C#N)=C(/NCc1ccc(Cl)nc1)SC | Non-toxic | 0 | 0 | 4.8 | 0 | 0 | 0 | –
CS/C(NCc1ccc(Cl)nc1)=C(/C#N)C(=O)N1CCOCC1 | Non-toxic | 99.4 | 100 | 75 | 0 | 0 | 0 | Activity (Brassica napus [1]): 0%; Activity (Brassica napus [2]): 0%; Activity (Brassica napus [3]): 99.4%; Activity (Amaranthus retroflexus [4]): 0%; Activity (Amaranthus retroflexus [5]): 25%; Activity (Amaranthus retroflexus [6]): 100%; Activity (Medicago sativa [7]): 0%; Activity (Medicago sativa [8]): 9.7%; Activity (Medicago sativa [9]): 75%
CS/C(NCc1ccc(Cl)nc1)=C(/C#N)C(=O)OCC1CCCO1 (centres undefined) | Non-toxic | 100 | 98.8 | 64 | 54.2 | 14.3 | 16.7 | Activity (Brassica napus [1]): 94.7%; Activity (Brassica napus [2]): 97.3%; Activity (Brassica napus [3]): 100%; Activity (Amaranthus retroflexus [4]): 79.1%; Activity (Amaranthus retroflexus [5]): 88.4%; Activity (Amaranthus retroflexus [6]): 98.8%; Activity (Medicago sativa [7]): 41.9%; Activity (Medicago sativa [8]): 52.3%; Activity (Medicago sativa [9]): 64%
C=CCOC(=O)/C(C#N)=C(/NCc1ccc(Cl)nc1)SCC | Non-toxic | 100 | 100 | 98.8 | 0 | 0 | 0 | –
C=CCOC(=O)/C(C#N)=C(/NCc1ccc(Cl)nc1)SC | Non-toxic | 91.7 | 100 | 100 | 0 | 0 | 0 | Activity (Brassica napus [1]): 33.3%; Activity (Brassica napus [2]): 82.7%; Activity (Brassica napus [3]): 91.7%; Activity (Amaranthus retroflexus [4]): 22.2%; Activity (Amaranthus retroflexus [5]): 61.6%; Activity (Amaranthus retroflexus [6]): 100%; Activity (Medicago sativa [7]): 15.9%; Activity (Medicago sativa [8]): 56.1%; Activity (Medicago sativa [9]): 100%
